According to ChEMBL document CHEMBL3739358 (J Med Chem, 2015):
Calls of active or inactive are those of the source. No cut-off for these calls is given here.

Columns and labels:
D(2) dopamine receptor = D(2) dopamine receptor (Rattus norvegicus, UniProt P61169); test: Displacement of [3H]Spiroperidol from cloned rat dopamine D2L receptor expressed in HEK293 cells by liquid scintillation counting analysis; type: cell-based
In short: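 Competition with [3H]spiroperidol binding at cloned rat D2L and D3 receptors expressed in HEK-293 cells, giving Ki values; the selectivity ratio is D2L Ki divided by D3 Ki.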

D(3) dopamine receptor [1] = target: D(3) dopamine receptor (Rattus norvegicus, UniProt P19020); test: Displacement of [3H]Spiroperidol from cloned rat dopamine D3 receptor expressed in HEK293 cells by liquid scintillation counting analysis; type: cell-based
HEK293 = test: Selectivity ratio of Ki for cloned rat dopamine D2L receptor to Ki for cloned rat dopamine D3 receptor expressed in HEK293 cells; type: cell-based
In short: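 Competition with [3H]spiroperidol binding at cloned rat D2L and D3 receptors expressed in HEK-293 cells, giving Ki values; the selectivity ratio is D2L Ki divided by D3 Ki. Means ± SEM of 3−6 experiments, each in triplicate.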

D(3) dopamine receptor [2] = target: T1, D(3) dopamine receptor (Homo sapiens, UniProt P35462); test: Agonist activity at human D3 receptor expressed in CHO cells by [35S]GTPgammaS binding assay relative to dopamine; type: functional, cell-based
In short: (§1)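 Stimulation of [35S]GTPγS binding in CHO cells expressing hD2 or hD3 receptors. EC50 is the concentration giving half-maximal stimulation. […] Mean ± SEM of 3−6 experiments, each in triplicate.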

[3] = target: D(2) dopamine receptor (Homo sapiens) (UniProt P14416); test: Agonist activity at human D2 receptor expressed in CHO cells by [35S]GTPgammaS binding assay relative to dopamine; type: functional, cell-based; in short: as §1
[4] = target: D(2) dopamine receptor (Homo sapiens) (UniProt P14416); test: Antagonist activity against human D2 receptor expressed in CHO cells assessed as inhibition of dopamine-induced [35S]GTPgammaS binding; type: functional, cell-based
[5] = target: D(2) dopamine receptor (Homo sapiens) (UniProt P14416); settings: CHO, 200 nM
[6] = target: D(2) dopamine receptor (Homo sapiens) (UniProt P14416); settings: CHO, 1 uM
Rattus norvegicus = test: Reversal of reserpine-induced hypolocomotion in Sprague-Dawley rat at 10 umol/kg, ip administered 18 hrs post reserpine challenge measured for 6 hrs relative to reserpine-treated control; type: functional, organism-based
In short: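 Male and female Sprague−Dawley rats (220−225 g) were given reserpine 5.0 mg/kg sc 18 h beforehand and acclimatized in chambers for 1 h. Drug was given at 10 μmol/kg ip, and horizontal activity was recorded by infrared beam breaks for 6 h in 30 min bins. Three rats per group, compared with saline controls by one-way ANOVA with Dunnett's test.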

D(3) dopamine receptor [7] = target: T1, D(3) dopamine receptor; test: Agonist activity at human D3 receptor expressed in CHO cells by [35S]GTPgammaS binding assay; type: functional, cell-based
[8] = Cytotoxicity against rat PC12 cells at 0.001 to 30 uM by MTT assay relative to control; type: cell-based; settings: pc-12, in the assay text read “0.01 to 30 uM” for “0.001 to 30 uM”
In short: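 PC12 cells were grown in RPMI 1640 with 10% heat-inactivated horse serum and 5% FBS at 37 °C, seeded at 17000 cells/well for 24 h, then exposed to 0.01−30 μM compound. Viability was read by MTT (0.5 mg/mL final, 3−4 h), formazan dissolved in methanol:DMSO, A570 with 690 nm background, relative to untreated controls.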

PC-12 = test: Neuroprotective activity against 6-OHDA-induced death of rat PC12 cells assessed as cell viability pretreated for 24 hrs measured 24 hrs post 6-OHDA challenge by MTT assay relative to 6-OHDA-treated control; type: functional, cell-based
In short: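 PC12 cells were pretreated with compound for 24 h; the medium was then replaced and 75 μM 6-OHDA added for a further 24 h. Controls received 0.01% DMSO. Viability was measured by MTT (0.5 mg/mL final, 3−4 h, A570/690 nm). Mean ± SD of at least three experiments, each in four to six replicates.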

[9] = Neuroprotective activity against 6-OHDA-induced death of rat PC12 cells assessed as cell viability pretreated for 24 hrs at 20 uM measured 24 hrs post 6-OHDA challenge by MTT assay relative to 6-OHDA-treated control; type: functional; settings: PC-12, read-out: Activity
[10] = Antioxidant activity assessed as DPPH free radical scavenging activity after 30 mins; type: physicochemical; settings: 0.5 h

T1 sequence (P35462 whole entry): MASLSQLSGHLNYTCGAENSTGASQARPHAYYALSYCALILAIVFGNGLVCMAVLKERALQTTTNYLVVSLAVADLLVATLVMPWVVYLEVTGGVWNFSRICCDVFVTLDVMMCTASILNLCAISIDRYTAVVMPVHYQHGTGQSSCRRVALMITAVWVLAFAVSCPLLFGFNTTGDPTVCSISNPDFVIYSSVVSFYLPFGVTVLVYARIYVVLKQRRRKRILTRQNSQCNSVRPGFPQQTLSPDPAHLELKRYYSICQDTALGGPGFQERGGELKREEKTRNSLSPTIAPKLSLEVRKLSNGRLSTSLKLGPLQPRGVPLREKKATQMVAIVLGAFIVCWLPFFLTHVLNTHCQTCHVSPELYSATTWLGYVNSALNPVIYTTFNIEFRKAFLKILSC
Sequence of D(2) dopamine receptor (Homo sapiens) (P14416 whole entry): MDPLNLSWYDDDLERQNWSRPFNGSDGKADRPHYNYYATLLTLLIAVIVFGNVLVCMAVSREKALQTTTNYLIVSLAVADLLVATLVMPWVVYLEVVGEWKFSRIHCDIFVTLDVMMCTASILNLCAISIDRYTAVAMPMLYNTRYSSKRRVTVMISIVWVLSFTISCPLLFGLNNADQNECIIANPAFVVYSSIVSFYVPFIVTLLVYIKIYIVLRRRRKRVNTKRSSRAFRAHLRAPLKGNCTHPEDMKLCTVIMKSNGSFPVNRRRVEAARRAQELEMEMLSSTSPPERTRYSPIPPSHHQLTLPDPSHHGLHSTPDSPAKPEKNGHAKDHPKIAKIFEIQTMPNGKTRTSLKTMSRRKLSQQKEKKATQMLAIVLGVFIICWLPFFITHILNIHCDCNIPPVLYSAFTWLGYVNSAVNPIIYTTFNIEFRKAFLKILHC
Sequence of D(3) dopamine receptor (Rattus norvegicus, UniProt P19020) (P19020 whole entry): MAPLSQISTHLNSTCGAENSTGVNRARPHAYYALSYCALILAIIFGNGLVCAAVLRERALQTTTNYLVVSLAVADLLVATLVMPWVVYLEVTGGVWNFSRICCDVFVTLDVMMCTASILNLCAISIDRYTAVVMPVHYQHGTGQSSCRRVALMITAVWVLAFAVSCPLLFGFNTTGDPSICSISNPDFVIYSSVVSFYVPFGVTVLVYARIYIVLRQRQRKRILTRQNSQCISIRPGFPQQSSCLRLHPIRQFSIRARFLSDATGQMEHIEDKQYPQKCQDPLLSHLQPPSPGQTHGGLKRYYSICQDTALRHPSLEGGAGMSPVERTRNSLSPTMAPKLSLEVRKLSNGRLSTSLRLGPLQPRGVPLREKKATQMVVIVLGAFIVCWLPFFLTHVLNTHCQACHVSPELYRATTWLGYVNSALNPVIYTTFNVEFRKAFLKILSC
Sequence of D(2) dopamine receptor (P61169 whole entry): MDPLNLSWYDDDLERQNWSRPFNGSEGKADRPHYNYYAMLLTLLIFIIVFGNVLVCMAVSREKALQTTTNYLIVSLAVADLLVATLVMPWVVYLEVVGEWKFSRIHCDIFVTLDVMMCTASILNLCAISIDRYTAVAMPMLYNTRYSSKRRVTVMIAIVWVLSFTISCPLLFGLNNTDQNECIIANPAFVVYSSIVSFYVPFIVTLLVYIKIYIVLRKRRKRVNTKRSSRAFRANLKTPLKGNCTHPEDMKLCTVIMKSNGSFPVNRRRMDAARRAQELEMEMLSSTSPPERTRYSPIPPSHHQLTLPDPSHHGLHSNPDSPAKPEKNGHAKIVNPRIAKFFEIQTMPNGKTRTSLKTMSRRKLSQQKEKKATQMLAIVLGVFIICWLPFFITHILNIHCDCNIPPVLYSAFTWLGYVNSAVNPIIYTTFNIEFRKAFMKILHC

Ki (D(2) dopamine receptor)	Ki (D(3) dopamine receptor [1])	Structure (SMILES)	Ratio Ki (HEK293)	also measured
992 nM	8.87 nM	CCCN(CCN1CCN(Cc2c[nH]c3cccc(F)c23)CC1)C1CCc2nc(N)sc2C1 (racemic)	112	–
1880 nM	25 nM	CCCN(CCN1CCN(Cc2c[nH]c3cccc(OC)c23)CC1)C1CCc2nc(N)sc2C1 (racemic)	75	–
376 nM	12.9 nM	CCCN(CCN1CCN(Cc2c[nH]c3ccc(Br)cc23)CC1)C1CCc2nc(N)sc2C1 (racemic)	29	–
854 nM	12.1 nM	CCCN(CCN1CCN(Cc2c[nH]c3ccc(F)cc23)CC1)C1CCc2nc(N)sc2C1 (racemic)	71	–
1160 nM	13.8 nM	CCCN(CCN1CCN(Cc2c[nH]c3cccc(Cl)c23)CC1)C1CCc2nc(N)sc2C1 (racemic)	84	–
1640 nM	15.9 nM	CCCN(CCN1CCN(Cc2c[nH]c3ccc(OC)cc23)CC1)C1CCc2nc(N)sc2C1 (racemic)	101	–

More lines, now with the values behind:

Structure (SMILES)	Ki (D(2) dopamine receptor)	Ki (D(3) dopamine receptor [1])	Ratio Ki (HEK293)	also measured
CCCN(CCN1CCN(c2cc(F)c3[nH]ccc3c2)CC1)[C@H]1CCc2nc(N)sc2C1	156 nM	3.66 nM	43	–
CCCN1CCC[C@@H](c2cccc(O)c2)C1	–	–	–	Emax (D(3) dopamine receptor [2]): 52%; Emax [3]: 19.8%; Ke [4]: 372 nM; Ke [5]: 362 nM; Ke [6]: 383 nM
CCCN(CCC)CCc1cccc2c1CC(=O)N2	–	–	–	Activity (Rattus norvegicus): Active
CCCN[C@H]1CCc2nc(N)sc2C1	–	–	–	Activity (Rattus norvegicus): Active
CCCN(CCN1CCN(c2c(Cl)ccc3[nH]ccc23)CC1)[C@H]1CCc2nc(N)sc2C1	74.5 nM	0.87 nM	–	Emax (D(3) dopamine receptor [2]): 104%; EC50 (D(3) dopamine receptor [7]): 3.93 nM; Emax [3]: 87.6%
CCCN(CCN1CCN(c2ccc3cc[nH]c3c2Cl)CC1)[C@H]1CCc2nc(N)sc2C1.O=C(O)C(F)(F)F	16.4 nM	1.15 nM	–	Activity [8]: Non-toxic; Activity (PC-12): Dose-dependent effect; viability at 20 µM [9]: 30%; Activity [10]: Dose-dependent effect; Activity (Rattus norvegicus): Active; Emax (D(3) dopamine receptor [2]): 113%; EC50 (D(3) dopamine receptor [7]): 1.41 nM; Emax [3]: 101%
